Test results published in ChEMBL document CHEMBL4673205, “Structure-Based Design of a Covalent Inhibitor of the SET Domain-Containing Protein 8 (SETD8) Lysine Methyltransferase” (J Med Chem, 2016).
Calls of active or inactive are those of the source. No cut-off for these calls is given here.

Columns and labels:
[1] = biological target: T1, N-lysine methyltransferase KMT5A (Homo sapiens) (UniProt Q9NQR1); test: Binding affinity to wild type SETD8 catalytic domain (unknown origin) (234 to 380 residues) expressed in Escherichia coli assessed as covalent adduct formation at 20 to 200 uM incubated for 3 hrs by LC-MSD-TOF analysis; conditions: dose 20-200 µM
T1 sequence (whole entry): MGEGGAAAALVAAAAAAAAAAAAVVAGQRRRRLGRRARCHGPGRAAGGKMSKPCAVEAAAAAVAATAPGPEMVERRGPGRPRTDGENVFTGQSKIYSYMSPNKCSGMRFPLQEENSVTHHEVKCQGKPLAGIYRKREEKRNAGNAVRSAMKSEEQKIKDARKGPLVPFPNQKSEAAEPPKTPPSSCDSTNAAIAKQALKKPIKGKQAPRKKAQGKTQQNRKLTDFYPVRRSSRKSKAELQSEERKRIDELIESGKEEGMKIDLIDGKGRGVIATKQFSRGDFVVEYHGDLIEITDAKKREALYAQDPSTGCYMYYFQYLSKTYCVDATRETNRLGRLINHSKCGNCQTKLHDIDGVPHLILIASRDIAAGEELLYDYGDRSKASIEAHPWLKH

[2] = biological target: T1, N-lysine methyltransferase KMT5A (Homo sapiens); test: Binding affinity to wild type SETD8 catalytic domain (unknown origin) (234 to 380 residues) expressed in Escherichia coli assessed as covalent adduct formation at 20 to 200 uM incubated for 3 hrs in presence of GSH by LC-MSD-TOF analysis; conditions: dose 20-200 µM
Homo sapiens [3] = species: Homo sapiens; test: Binding affinity to human recombinant N-terminal His-tagged SETD8 C343S mutant (234 to 380 residues) expressed in Escherichia coli assessed as covalent adduct formation at 20 to 200 uM incubated for 3 hrs by LC-MSD-TOF analysis; conditions: dose 20-200 µM
[4] = Permeability of compound; assay type: ADME; conditions: not told; read-out: permeability
[5] = biological target: T1, N-lysine methyltransferase KMT5A (Homo sapiens); test: Inhibition of SETD8 in human HeLa cells assessed as reduction in monomethylation of H4K20 up to 10 uM; assay type: cell-based; conditions: dose microM <=10
[6] = biological target: T2, Histone-lysine N-methyltransferase SMYD3 (Homo sapiens) (UniProt Q9H7B4); test: Binding affinity to SMYD3 (unknown origin) by mass-spectrometric analysis
T2 sequence (whole entry): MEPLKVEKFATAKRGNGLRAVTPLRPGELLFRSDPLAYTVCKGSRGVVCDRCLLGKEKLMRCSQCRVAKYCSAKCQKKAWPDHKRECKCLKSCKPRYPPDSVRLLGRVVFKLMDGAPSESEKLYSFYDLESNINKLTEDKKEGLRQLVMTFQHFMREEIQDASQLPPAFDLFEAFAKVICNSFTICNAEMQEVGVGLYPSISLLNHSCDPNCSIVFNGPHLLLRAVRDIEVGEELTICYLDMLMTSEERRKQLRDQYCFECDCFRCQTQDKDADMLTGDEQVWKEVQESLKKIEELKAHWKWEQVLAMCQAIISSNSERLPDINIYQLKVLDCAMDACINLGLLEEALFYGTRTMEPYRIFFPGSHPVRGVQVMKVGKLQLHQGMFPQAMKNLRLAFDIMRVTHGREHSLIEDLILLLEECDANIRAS

[7] = biological target: T1, N-lysine methyltransferase KMT5A (Homo sapiens); test: (§1) Inhibition of wild type SETD8 catalytic domain (unknown origin) (234 to 380 residues) expressed in Escherichia coli assessed as compound-adduct monomer formation by measuring residual activity at 20 to 200 uM using varying levels of biotinylated H4 (1 to 24) peptide substrate measured after 1 hr in presence of [3H-SAM] by scintillation counting assay; conditions: dose 20-200 µM
How it was run: (§2)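 The adduct was purified by gel filtration, giving monomer and dimer fractions that interconvert after a short time. Each fraction was tested in the enzymatic assay, and residual activity was expressed relative to wild-type SETD8.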

[8] = biological target: N-lysine methyltransferase SMYD2 (Homo sapiens) (UniProt Q9NRG4); test: Binding affinity to SMYD2 (unknown origin) by mass-spectrometric analysis
[9] = biological target: T1, N-lysine methyltransferase KMT5A (Homo sapiens); test: as §1, with “dimer” for “monomer”; conditions: dose 20-200 µM; how it was run: as §2
[10] = biological target: Histone-lysine N-methyltransferase EZH2 (Homo sapiens) (UniProt Q15910); test: Binding affinity to PRC2 (unknown origin) by mass-spectrometric analysis
[11] = biological target: T3, N-lysine methyltransferase KMT5A (Homo sapiens, UniProt Q9NQR1); test: Inhibition of recombinant SETD8 catalytic domain (unknown origin) (232 to 393 residues) expressed in Escherichia coli assessed as reduction in incorporation of [3H]-labeled methyl group into biotinylated H4 (1 to 24) peptide measured after 5 hrs using [3H-SAM] by scintillation proximity assay
T3 sequence (Q9NQR1 whole entry): T1 sequence (whole entry)
How it was run: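 SETD8 catalytic domain (residues 232–393) was expressed in E. coli and purified. Compound was preincubated with the enzyme for a set time (1 h or 5 h) before a scintillation proximity methylation assay. IC50 was taken from a fitted concentration–response curve.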

[12] = Efflux ratio of compound; assay type: ADME; conditions: not told
Homo sapiens [13] = species: Homo sapiens; test: Binding affinity to human recombinant N-terminal His-tagged SETD8 C311S mutant (234 to 380 residues) expressed in Escherichia coli assessed as covalent adduct formation at 20 to 200 uM incubated for 3 hrs by LC-MSD-TOF analysis; conditions: dose 20-200 µM
[14] = biological target: T3, N-lysine methyltransferase KMT5A; test: Inhibition of recombinant SETD8 catalytic domain (unknown origin) (232 to 393 residues) expressed in Escherichia coli assessed as reduction in incorporation of [3H]-labeled methyl group into biotinylated H4 (1 to 24) peptide measured after 1 hr using [3H-SAM] by scintillation proximity assay

Sequence of N-lysine methyltransferase SMYD2 (Homo sapiens) (Q9NRG4 whole entry): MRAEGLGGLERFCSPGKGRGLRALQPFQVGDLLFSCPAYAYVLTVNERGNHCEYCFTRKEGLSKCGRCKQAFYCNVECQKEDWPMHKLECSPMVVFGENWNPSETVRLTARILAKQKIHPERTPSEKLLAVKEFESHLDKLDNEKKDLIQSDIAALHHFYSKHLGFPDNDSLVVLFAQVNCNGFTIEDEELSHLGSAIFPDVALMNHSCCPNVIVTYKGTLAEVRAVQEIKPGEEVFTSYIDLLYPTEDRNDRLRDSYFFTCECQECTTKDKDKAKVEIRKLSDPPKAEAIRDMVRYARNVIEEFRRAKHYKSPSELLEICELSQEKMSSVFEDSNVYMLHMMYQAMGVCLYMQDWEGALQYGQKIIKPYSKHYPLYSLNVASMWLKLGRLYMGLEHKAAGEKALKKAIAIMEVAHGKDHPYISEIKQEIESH
Sequence of Histone-lysine N-methyltransferase EZH2 (Homo sapiens) (Q15910 whole entry, looked up, the tested form may be a part): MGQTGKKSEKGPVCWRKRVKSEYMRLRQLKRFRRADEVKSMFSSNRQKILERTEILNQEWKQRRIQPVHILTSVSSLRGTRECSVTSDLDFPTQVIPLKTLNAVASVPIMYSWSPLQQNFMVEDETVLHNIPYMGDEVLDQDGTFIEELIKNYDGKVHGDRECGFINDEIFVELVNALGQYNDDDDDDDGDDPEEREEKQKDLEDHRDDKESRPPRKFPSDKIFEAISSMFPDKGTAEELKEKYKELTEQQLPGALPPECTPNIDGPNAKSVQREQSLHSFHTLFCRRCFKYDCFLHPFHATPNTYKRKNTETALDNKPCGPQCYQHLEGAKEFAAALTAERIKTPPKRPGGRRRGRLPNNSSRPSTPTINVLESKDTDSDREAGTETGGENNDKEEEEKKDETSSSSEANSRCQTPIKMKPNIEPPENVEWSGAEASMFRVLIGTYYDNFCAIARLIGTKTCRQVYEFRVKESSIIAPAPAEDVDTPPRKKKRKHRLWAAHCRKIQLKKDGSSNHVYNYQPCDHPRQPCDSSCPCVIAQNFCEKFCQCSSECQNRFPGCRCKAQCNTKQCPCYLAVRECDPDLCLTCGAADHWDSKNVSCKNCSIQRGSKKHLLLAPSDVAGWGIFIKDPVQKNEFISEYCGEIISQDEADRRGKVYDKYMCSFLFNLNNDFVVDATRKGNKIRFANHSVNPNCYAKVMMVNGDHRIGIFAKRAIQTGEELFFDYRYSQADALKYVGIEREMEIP

SMILES	Activity [1]	Activity [2]	Activity (Homo sapiens [3])	Papp [4] [×10⁻⁶ cm/s]	inhibition [5]	Activity [6]	Activity [7] [%]	Activity [8]	Activity [9] [%]	Activity [10]	IC50 [11] [µM]	efflux ratio [12]	Activity (Homo sapiens [13])	IC50 [14] [µM]
C=CC(=O)NCCCNc1nc(N2CCCC2)nc2cc(OC)c(OC)cc12	Active	Active	Active	0.44	inactive	inactive	10	inactive	10	inactive	0.804	137	inactive	6.9
C=CC(=O)NCCCN(C)c1nc(N2CCCC2)nc2cc(OC)c(OC)cc12	inactive	–	–	–	–	–	–	–	–	–	–	–	–	> 200
